The subject of this experiment is HL-60. The experiment can be described thus: Cytotoxicity against human HL60 cells after 72 hrs by MTT assay. Type of experiment: functional, cell-based. Particulars: HL-60, 72 h. Put shortly:
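HL-60 leukemia cells kept in RPMI 1640 with 10% fetal bovine serum, L-glutamine, 100 units/mL penicillin and 100 μg/mL streptomycin. Cells at 3 × 10^4 cells/mL exposed continuously to compound for 72 h. Growth read by MTT reduction. IC50 (50% inhibition) calculated from each compound's dose–response curve.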
In general terms: Tetrazolium dyes change colour on reduction, which living cells bring about.

For orientation: IC50 means the midpoint of a concentration-inhibition curve. Read a high IC50 as weaker potency.

Structures are written as SMILES. Some results are limits rather than exact numbers.

Consider `COc1ccc(C(=O)O[C@H]2[C@H](O[C@@H]3[C@@H](OC(C)=O)[C@H](O[C@H]4C[C@H]5[C@@H]6CC=C7C[C@@H](O)CC[C@]7(C)[C@H]6CC[C@]5(C)[C@@]4(O)[C@H](C)C(=O)CCC(C)C)OC[C@@H]3O)OC[C@@H](O[C@@H]3O[C@H](CO)[C@@H](O)[C@H](O)[C@H]3O)[C@@H]2O)cc1OC`, for which inhibition was half-maximal at 16 nM (IC50). The figure for `CC(C)CCC(O)[C@@H](C)[C@@]1(O)[C@@H](O[C@@H]2OC[C@H](O)[C@H](O[C@@H]3OC[C@@H](O)[C@H](O)[C@H]3O)[C@H]2O)C[C@H]2[C@@H]3CC=C4C[C@@H](O)CC[C@]4(C)[C@H]3CC[C@@]21C` (stereo partly drawn) is 8300 nM; for `CC(C)CCC(=O)[C@@H](C)[C@@]1(O)[C@@H](O[C@@H]2OC[C@H](O)[C@H](O[C@@H]3OC[C@@H](O[C@@H]4O[C@H](CO)[C@@H](O)[C@H](O)[C@H]4O)[C@H](O)[C@H]3O)[C@H]2O)C[C@H]2[C@@H]3CC=C4C[C@@H](O)CC[C@]4(C)[C@H]3CC[C@@]21C` it is > 10000 nM; for `COc1cc(C(=O)O[C@H]2[C@H](O[C@@H]3[C@@H](OC(C)=O)[C@H](O[C@H]4C[C@H]5[C@@H]6CC=C7C[C@@H](O)CC[C@]7(C)[C@H]6CC[C@]5(C)[C@@]4(O)[C@H](C)C(=O)CCC(C)C)OC[C@@H]3O)OC[C@@H](O[C@@H]3O[C@H](CO)[C@@H](O)[C@H](O)[C@H]3O)[C@@H]2O)cc(OC)c1OC` it is 14 nM. The figure for `CC(C)CCC(=O)[C@@H](C)[C@@]1(O)[C@@H](O[C@@H]2OC[C@H](O)[C@H](O[C@@H]3OC[C@@H](O)[C@H](O)[C@H]3O)[C@H]2O)C[C@H]2[C@@H]3CC=C4C[C@@H](O)CC[C@]4(C)[C@H]3CC[C@@]21C` is 190 nM; for `COc1cccc2c1C(=O)c1c(O)c3c(c(O)c1C2=O)C[C@@](O)(C(=O)CO)C[C@@H]3O[C@H]1C[C@H](N)[C@H](O)[C@H](C)O1` [DOXORUBICIN] it is 7.2 nM; for `COc1cc([C@@H]2c3cc4c(cc3[C@@H](O[C@@H]3O[C@@H]5CO[C@@H](C)O[C@H]5[C@H](O)[C@H]3O)[C@H]3COC(=O)[C@H]23)OCO4)cc(OC)c1O` [ETOPOSIDE] it is 25 nM. The molecule `CN(Cc1cnc2nc(N)nc(N)c2n1)c1ccc(C(=O)N[C@@H](CCC(=O)O)C(=O)O)cc1` [METHOTREXATE] displayed an IC50 of 12 nM.
